Series [1] is described as follows: Cytotoxicity against human HepG2 cells after 72 hrs by MTT assay. The series is classed as cell-based. In short, it runs like this: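 Cells seeded in RPMI with 10% foetal bovine serum, L-glutamine, penicillin/streptomycin, 37 °C, 6% CO₂; after 24 h, compound dilutions added for 72 h. MTT (5 mg/mL in PBS) added 2 h at 37 °C, formazan dissolved in DMSO, absorbance 570 nm (reference 630 nm). Viability as percent of untreated cells; CC50 from dose–response curve; mean of three independent experiments.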
Background: Tetrazolium assays rely on reduction of a dye to a coloured formazan, in cell work by metabolically active cells.

Series [2] in a line: Selectivity index, ratio of CC50 for human HepG2 cells to IC50 for chloroquine, pyrimethamine, and proguanil-resistant Plasmodium falciparum K1. The class given is functional. Put shortly:
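SI = HepG2 CC50 / K1 IC50. The read-out was MTT for 2 h, formazan dissolved in DMSO, A570 with 630 nm reference. Viability is expressed as % of untreated control, CC50 taken from the dose-response curve. The IC50 is from the SYBR Green K1 assay.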

For the next series, the system named is Plasmodium falciparum. Nature of the series: Antiplasmodial activity against chloroquine, pyrimethamine, and proguanil-resistant Plasmodium falciparum K1 infected in human A+ erythrocytes after 72 hrs by SYBR Green-I fluorescence-based method. The series is classed as functional, organism-based. As to conditions: K1, 72 h. Put shortly:
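Ring-stage cultures (5% sorbitol synchronised), maintained in A+ human erythrocytes with RPMI/HEPES/NaHCO3/10% A+ serum under 5% O2, 5% CO2. Assay at 2% haematocrit, 1% parasitaemia, graded compound concentrations, 72 h at 37 °C in triplicate. IC50 by nonlinear regression, mean of three independent experiments.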

Another series has as its system Toxoplasma gondii. The series is described as follows: Antimicrobial activity against tachyzoites of Toxoplasma gondii expressing PRU-beta-Gal gene infected in HFF after 72 hrs by colorimetric microtiter assay. The class given is functional, organism-based.

`ClC(Cl)(Cl)c1nc(Sc2ccccc2)c2ccccc2n1`: it took 35 µM to reach half-maximal cytotoxicity in series [1] (CC50 at 72 h). The “Ratio CC50/IC50” value in series [2] was 18.4. For the same compound, in the series with Plasmodium falciparum, the midpoint of inhibition, the IC50, lay at 1.9 µM.
The corresponding values for `Clc1ccccc1Sc1nc(C(Cl)(Cl)Cl)nc2ccccc12` are 26 µM, 9.3 and 2.8 µM.
The like results for `Clc1cccc(Sc2nc(C(Cl)(Cl)Cl)nc3ccccc23)c1` were, in that order, 16 µM, 7.3 and 2.2 µM.
The like results for `Fc1ccccc1Sc1nc(C(Cl)(Cl)Cl)nc2ccccc12` were, in that order, 28 µM, 12.2 and 2.3 µM.
As for `Fc1cccc(Sc2nc(C(Cl)(Cl)Cl)nc3ccccc23)c1`, the midpoint of cytotoxicity in series [1], the CC50 at 72 h, lay at 15.5 µM. Moreover, the “Ratio CC50/IC50” value in series [2] worked out at 8.2. For the same compound, the IC50 – broadly, the concentration at which inhibition is half-maximal – in the series with Plasmodium falciparum was 1.9 µM.
On to `Fc1ccc(Sc2nc(C(Cl)(Cl)Cl)nc3ccccc23)cc1`, for which the 50% cytotoxic concentration (CC50) (commonly the concentration at which the toxic effect on the cells reaches its halfway point) at 72 h in series [1] was over 30 µM. For the same compound, in series [2], the “Ratio CC50/IC50” value was over 25. In addition, the midpoint of inhibition in the series on Plasmodium falciparum, the IC50, lay at 1.2 µM.
The corresponding values for `FC(F)(F)c1ccccc1Sc1nc(C(Cl)(Cl)Cl)nc2ccccc12` are 28 µM, 11.2 and 2.5 µM.
In series [1], `FC(F)(F)c1cccc(Sc2nc(C(Cl)(Cl)Cl)nc3ccccc23)c1` had a CC50 at 72 h of 17.5 µM. Besides, the “Ratio CC50/IC50” value in series [2] is 8. The same compound returned an IC50 in the series with Plasmodium falciparum of 2.2 µM.
Turning to `FC(F)(F)c1ccc(Sc2nc(C(Cl)(Cl)Cl)nc3ccccc23)cc1`, half-maximal cytotoxicity in series [1] (CC50 at 72 h) was put at 13 µM. The “Ratio CC50/IC50” value in series [2] is on record as 13. Further, inhibition with Plasmodium falciparum was half-maximal at 1 µM (IC50).
The like results for `Cc1ccccc1Sc1nc(C(Cl)(Cl)Cl)nc2ccccc12` were, in that order, 52 µM, 7.4 and 7 µM.
In turn, `Cc1cccc(Sc2nc(C(Cl)(Cl)Cl)nc3ccccc23)c1` displayed a CC50 at 72 h in series [1] of 35 µM. Moreover, the “Ratio CC50/IC50” value in series [2] worked out at 18.4. Moreover, it took 1.9 µM to reach half-maximal inhibition in the series on Plasmodium falciparum (IC50).
The corresponding values for `Cc1ccc(Sc2nc(C(Cl)(Cl)Cl)nc3ccccc23)cc1` are over 30 µM, over 19 and 1.6 µM.
Compound `COc1ccccc1Sc1nc(C(Cl)(Cl)Cl)nc2ccccc12` gave a CC50 at 72 h in series [1] of 32 µM. For the same compound, the “Ratio CC50/IC50” value in series [2] amounted to 8.2. Also, the IC50 in the series on Plasmodium falciparum is 3.9 µM.
The corresponding values for `COc1cccc(Sc2nc(C(Cl)(Cl)Cl)nc3ccccc23)c1` are 12 µM, 6 and 2 µM.
The like results for `COc1ccc(Sc2nc(C(Cl)(Cl)Cl)nc3ccccc23)cc1` were, in that order, over 8 µM, over 3.2 and 2.5 µM.
The like results for `Clc1ccc(Sc2nc(C(Cl)(Cl)Cl)nc3ccccc23)c(Cl)c1` were, in that order, 18.2 µM, 12.1 and 1.5 µM.
With `Clc1ccc(Sc2ncnc3ccccc23)cc1`, the CC50 at 72 h in series [1] worked out at 16.7 µM. Also, the “Ratio CC50/IC50” value in series [2] is on record as 3.8. This compound also registered an IC50 in the series on Plasmodium falciparum of 4.4 µM.
`FC(F)(F)c1nc(Sc2ccc(Cl)cc2)c2ccccc2n1` displayed a CC50 at 72 h in series [1] of over 15 µM. In the series with Plasmodium falciparum, this compound displayed an IC50 of over 15 µM.
`Clc1nc(C(Cl)(Cl)Cl)nc2ccccc12` had a CC50 at 72 h in series [1] of over 125 µM. The “Ratio CC50/IC50” value in series [2] is given as over 2.3.
With `C[C@H]1c2cccc(O)c2C(=O)C2=C(O)[C@]3(O)C(=O)C(C(N)=O)=C(O)[C@@H](N(C)C)[C@@H]3[C@@H](O)[C@@H]21.O` [DOXYCYCLINE], the “Ratio CC50/IC50” value in series [2] amounted to 4. Moreover, in the series on Plasmodium falciparum, the midpoint of inhibition, the IC50, lay at 5 µM.
In turn, `CCc1nc(N)nc(N)c1-c1ccc(Cl)cc1` [PYRIMETHAMINE] returned an IC50 with Toxoplasma gondii of 0.8 µM.

Values taken from ChEMBL document CHEMBL2040813, “4-Thiophenoxy-2-trichloromethyquinazolines display in vitro selective antiplasmodial activity against the human malaria parasite Plasmodium falciparum” (Bioorg Med Chem Lett, 2011).
